Measurements from ChEMBL document CHEMBL1781998, “Synthesis and biological evaluation of boron peptide analogues of Belactosin C as proteasome inhibitors” (Bioorg Med Chem Lett, 2009).
Where a SMILES comes first, the peptide text is derived from it. The star is where a group is joined. Cbz = O=C(OCc1ccccc1)*

Tests used:
[1] = Inhibition of chymotrypsin-like activity of human erythrocyte 20S proteasome using Suc-LLVY-AMC substrate incubated at 37 degC for 1 hr by fluorometric assay
How it was run: (§1)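 Compound combined with 75 µM fluorogenic substrate in 20 mM Tris pH 8.0, 0.5 mM EDTA, 0.035% SDS. Reaction started with 50 ng of purified human erythrocyte 20S proteasome and run 1 h at 37 °C. Stopped with 20 mM Tris pH 8.9, 0.5% SDS; released AMC read at 365 nm excitation / 460 nm emission.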

[2] = Inhibition of caspase-like activity of human erythrocyte 20S proteasome using Z-LLE-AMC substrate incubated at 37 degC for 1 hr by fluorometric assay; how it was run: as §1
[3] = Inhibition of trypsin-like activity of human erythrocyte 20S proteasome using Boc-LLR-AMC substrate incubated at 37 degC for 1 hr by fluorometric assay; conditions: in the assay text read “Boc-LRR-AMC” for “Boc-LLR-AMC”; how it was run: as §1
HeLa [4] = experiment: Growth inhibition of human HeLa cells after 72 hrs by MTT assay; type: functional, cell-based
How it was run: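 HeLa cells incubated for 72 h with a range of compound concentrations; viability read by MTT assay and used to derive IC50.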

HeLa [5] = experiment: Cell cycle arrest in human HeLa cells assessed as accumulation at G1 phase at 1 uM after 24 hrs by flow cytometry (reference value: 56.4 +/- 0.39%); type: functional
HeLa [6] = experiment: Cell cycle arrest in human HeLa cells assessed as accumulation at S phase at 1 uM after 24 hrs by flow cytometry (reference value: 30 +/- 0.46%); type: functional
HeLa [7] = experiment: Cell cycle arrest in human HeLa cells assessed as accumulation at G2/M phase at 1 uM after 24 hrs by flow cytometry (reference value: 13.7 +/- 0.87%); type: functional
HeLa [8] = experiment: Cell cycle arrest in human HeLa cells assessed as accumulation at G1 phase at 10 uM after 24 hrs by flow cytometry (reference value: 56.4 +/- 0.39%); type: functional
HeLa [9] = experiment: Cell cycle arrest in human HeLa cells assessed as accumulation at S phase at 10 uM after 24 hrs by flow cytometry (reference value: 30 +/- 0.46%); type: functional
HeLa [10] = experiment: Cell cycle arrest in human HeLa cells assessed as accumulation at G2/M phase at 10 uM after 24 hrs by flow cytometry (reference value: 13.7 +/- 0.87%); type: functional
HeLa [11] = experiment: Induction of apoptosis in human HeLa cells at 1 uM incubated for 12 hrs using annexin V-FITC and propidiun iodide staining based flow cytometry (reference value: 2.6 +/- 0.14%); type: functional
How it was run: (§2)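 HeLa cells treated for 12 h, then stained with annexin V-FITC and propidium iodide; apoptosis measured by flow cytometry. Values are mean ± sd of triplicate samples.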

HeLa [12] = experiment: Induction of apoptosis in human HeLa cells at 10 uM incubated for 12 hrs using annexin V-FITC and propidiun iodide staining based flow cytometry (reference value: 2.6 +/- 0.14%); type: functional; how it was run: as §2
[13] = Antiproliferative activity against human HeLaS3 cells after 72 hrs; type: functional, cell-based; conditions: HeLa S3, 72 h
How it was run: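 HeLa cells were exposed to a range of compound concentrations for 72 h, and viability was then read by MTT assay. IC50 values are growth inhibition, reported as mean ± sd of triplicate samples.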

HeLa [14] = experiment: Cell cycle arrest in human HeLa cells assessed as accumulation at G1 phase at 0.1 uM after 24 hrs by flow cytometry (reference value: 56.4 +/- 0.39%); type: functional
HeLa [15] = experiment: Cell cycle arrest in human HeLa cells assessed as accumulation at S phase at 0.1 uM after 24 hrs by flow cytometry (reference value: 30 +/- 0.46%); type: functional
HeLa [16] = experiment: Cell cycle arrest in human HeLa cells assessed as accumulation at G2/M phase at 0.1 uM after 24 hrs by flow cytometry (reference value: 13.7 +/- 0.87%); type: functional
HeLa [17] = experiment: Induction of apoptosis in human HeLa cells at 0.1 uM incubated for 12 hrs using annexin V-FITC and propidiun iodide staining based flow cytometry (reference value: 2.6 +/- 0.14%); type: functional; how it was run: as §2

| SMILES | IC50 [1] [µM] | IC50 [2] [µM] | IC50 [3] [µM] | IC50 (HeLa [4]) [µM] | other results |
| --- | --- | --- | --- | --- | --- |
| CC(C)C[C@H](NC(=O)CC[C@H](NC(=O)CNC(=O)OC(C)(C)C)C(=O)NCc1ccc2ccccc2c1)B(O)O | 0.28 | 8.54 | > 10 | 0.35 | Activity (HeLa [5]): 57.7%; Activity (HeLa [6]): 16.4%; Activity (HeLa [7]): 26%; Activity (HeLa [8]): 23%; Activity (HeLa [9]): 14.4%; Activity (HeLa [10]): 62.6%; Activity (HeLa [11]): 12.9%; Activity (HeLa [12]): 15.2% |
| CC(C)C[C@H](NC(=O)CC[C@H](NC(=O)[C@H](C)NC(=O)OC(C)(C)C)C(=O)NCc1ccc2ccccc2c1)B(O)O | 0.84 | 9.84 | > 10 | 2.35 | – |
| CC(C)C[C@H](NC(=O)CCC[C@H](NC(=O)CNC(=O)OC(C)(C)C)C(=O)NCc1ccc2ccccc2c1)B(O)O | 2.74 | > 10 | > 10 | > 10 | – |
| CC(C)C[C@H](NC(=O)CC[C@H](NC(=O)OC(C)(C)C)C(=O)NCc1ccc2ccccc2c1)B(O)O | > 10 | > 10 | > 10 | > 10 | – |
| CC[C@H](C)[C@@H]1C(=O)O[C@H]1C(=O)N[C@H]1C[C@H]1C[C@H](NC(=O)[C@H](C)N)C(=O)O [BELACTOSIN A] | – | – | – | – | IC50 [13]: 51 µM |
| CC[C@H](C)[C@@H]1C(=O)O[C@H]1C(=O)NCCC[C@H](NC(=O)[C@H](C)N)C(=O)O [BELACTOSIN C] | – | – | – | – | IC50 [13]: 200 µM |
| CC(C)C[C@H](NC(=O)[C@H](Cc1ccccc1)NC(=O)c1cnccn1)B(O)O [BORTEZOMIB] | 0.02 | 0.68 | > 10 | 0.02 | Activity (HeLa [14]): 14.6%; Activity (HeLa [15]): 15.9%; Activity (HeLa [16]): 69.6%; Activity (HeLa [17]): 14.5% |

Further lines, with some results ahead:

| IC50 [1] [µM] | IC50 [2] [µM] | IC50 [3] [µM] | IC50 (HeLa [4]) [µM] | SMILES | other results |
| --- | --- | --- | --- | --- | --- |
| 1.5 | > 10 | > 10 | 0.79 | CC(C)C[C@H](NC(=O)CC[C@H](NC(=O)[C@H](CC(C)C)NC(=O)OC(C)(C)C)C(=O)NCc1ccc2ccccc2c1)B(O)O | – |
| 1.47 | > 10 | > 10 | 0.66 | CC(C)C[C@H](NC(=O)CC[C@H](NC(=O)[C@H](Cc1ccccc1)NC(=O)OC(C)(C)C)C(=O)NCc1ccc2ccccc2c1)B(O)O | – |
| 0.54 | > 10 | > 10 | 5.11 | CC(C)C[C@H](NC(=O)CC[C@H](NC(=O)CNC(=O)OC(C)(C)C)C(=O)NCc1ccccc1)B(O)O | Activity (HeLa [5]): 56.2%; Activity (HeLa [6]): 30.7%; Activity (HeLa [7]): 13.1%; Activity (HeLa [8]): 43.2%; Activity (HeLa [9]): 30.7%; Activity (HeLa [10]): 26%; Activity (HeLa [11]): 7.6%; Activity (HeLa [12]): 11.7% |
| 4.28 | > 10 | > 10 | > 10 | CC(C)C[C@H](NC(=O)CCC[C@H](NC(=O)[C@H](C)NC(=O)OC(C)(C)C)C(=O)NCc1ccc2ccccc2c1)B(O)O | – |
| 4.51 | > 10 | > 10 | > 10 | CC(C)C[C@H](NC(=O)C[C@H](NC(=O)OC(C)(C)C)C(=O)NCc1ccc2ccccc2c1)B(O)O | – |
| 4.12 | > 10 | > 10 | > 10 | CC(C)C[C@H](NC(=O)CCC[C@H](NC(=O)OC(C)(C)C)C(=O)NCc1ccc2ccccc2c1)B(O)O | – |
| 0.07 | 7.23 | > 10 | – | CC(C)C[C@@H](C=O)NC(=O)[C@H](CC(C)C)NC(=O)[C@H](CC(C)C)NC(=O)OCc1ccccc1 [MG-132] (Cbz-Leu-Leu-Leu-aldehyde) | – |
